Each structure is given as a SMILES string. pEC50, pIC50: −log10 of the molar value. Activity calls are given as the source filed them. The calls are words filed in the database; no cut-off is given here.

The target in the first series is T1, C-C chemokine receptor type 5 (Homo sapiens, UniProt P51681). Description: Antagonist activity at CCR5 receptor in human MOLT4 cells assessed as inhibition of chemokine-induced calcium mobilization using Fluo-4-AM dye based fluorometric assay. The class given is functional, cell-based, MOLT-4.
Details: not given
Summed up:
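MOLT-4/CCR5 cells, 100,000 per well in 50:1 HBSS:HEPES buffer, were preincubated 1 h at 37 °C, 5% CO2 with varying antagonist concentrations, then loaded 1 h with Fluo-4-AM with 2.5 mM probenecid. IC50 came from peak values by non-linear regression; at least three experiments in triplicate.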
Target sequence in this assay (P51681 whole entry): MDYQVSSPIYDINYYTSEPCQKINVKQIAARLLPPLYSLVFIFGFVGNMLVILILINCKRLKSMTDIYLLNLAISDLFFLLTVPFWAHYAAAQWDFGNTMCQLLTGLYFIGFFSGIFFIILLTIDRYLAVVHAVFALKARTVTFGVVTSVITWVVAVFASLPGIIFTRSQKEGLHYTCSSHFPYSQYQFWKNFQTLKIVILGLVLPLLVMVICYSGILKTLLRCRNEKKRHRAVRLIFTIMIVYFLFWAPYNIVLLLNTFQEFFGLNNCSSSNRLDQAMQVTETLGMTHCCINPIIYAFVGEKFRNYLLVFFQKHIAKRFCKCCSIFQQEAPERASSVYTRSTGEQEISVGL
Regarding `CCCCCCCC/C=C\c1c(C)nc(CCCOC)c(/C=C\CCCCCCCC)c1C`, the pIC50 was below 4.52.
Still for that read-out and setting: the result for `CCCCCCCC/C=C\c1c(C)cc(C)nc1C` reads below 4.52.
Same read-out and setting: the result for `CCCCCCCCCCc1c(C)cc(C)[n+]2c1CCC2` reads 4.98; that for `CCCCCCCCCCc1c(C)cc2[n+](c1C)CCC2`, 4.79; that for `CCCCCCCC/C=C\c1c(C)cc(C)nc1CCCOC`, below 4.52.
The same measure, in the same setting: the result for `CCCCCCCC/C=C/c1c(C)cc2[n+](c1C)CCC2` reads 4.86; that for `CCCCCCCC/C=C\c1c(C)cc(CCCOC)nc1C`, below 4.52.
Take `CCCCCCCC/C=C/c1c(C)cc(C)[n+]2c1CCC2`: the pIC50 was 5.04.

The target in the next series is T1, C-C chemokine receptor type 5. Description: Agonist activity at CCR5 receptor in human MOLT4 cells assessed as stimulation of calcium mobilization using Fluo-4-AM dye based fluorometric assay. The class given is functional, cell-based. Conditions: MOLT-4. An outline of the steps: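 MOLT-4/CCR5 cells, 100,000 per well in 50:1 HBSS:HEPES buffer, were incubated 1 h at 37 °C, 5% CO2 with compound, then loaded 1 h with Fluo-4-AM with 2.5 mM probenecid. Buffer alone, with no CCL5, was added, and Ca2+ RFU was monitored for 90 s.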
Target sequence in this assay (P51681 whole entry, looked up): as the sequence (P51681 whole entry) above
As to `CCCCCCCC/C=C\c1c(C)cc(C)[n+]2c1CCC2`, the outcome was inactive.
Turning to `CCCCCCCC/C=C\c1c(C)nc(CCCOC)c(/C=C\CCCCCCCC)c1C`, the outcome was inactive.
The same measure, in the same setting: the result for `CCCCCCCC/C=C\c1c(C)cc(C)nc1C` reads “inactive”; that for `CCCCCCCCCCc1c(C)cc(C)[n+]2c1CCC2`, “inactive”; that for `CCCCCCCCCCc1c(C)cc2[n+](c1C)CCC2`, “inactive”.
Still for that read-out and setting: the result for `CCCCCCCC/C=C\c1c(C)cc(C)nc1CCCOC` reads “inactive”; that for `CCCCCCCC/C=C/c1c(C)cc2[n+](c1C)CCC2`, “inactive”.
Consider `CCCCCCCC/C=C\c1c(C)cc(CCCOC)nc1C`, for which the outcome was inactive.
For the compound `CCCCCCCC/C=C/c1c(C)cc(C)[n+]2c1CCC2`, the result was inactive.

Test system in a further series: not listed separately
The experiment in a line: Antiproliferative activity against human M12 cells incubated for 72 hrs by WST1 dye reduction assay. Conditions: M12, 72 h, read-out: ED50 (the source's name). The class given is functional. Summed up: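 M12 cells were grown in RPMI 1640 with 5% FBS, then after 24 h in serum-free medium with 0.01% EGF, at 37 °C, 5% CO2, plated at 1000 cells per well. Compounds were added in PBS after 24 h, with a PBS control. After 72 h, WST-1 (9:1 with serum-free medium) was added for 3 h and absorbance read. ED50 was taken versus control; at least three experiments in triplicate.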
In the case of `CCCCCCCC/C=C\c1c(C)cc(C)[n+]2c1CCC2`, the pEC50 is 5.89.
Take `CCCCCCCC/C=C\c1c(C)nc(CCCOC)c(/C=C\CCCCCCCC)c1C`: the pEC50 is 4.73.
Consider `CCCCCCCC/C=C\c1c(C)cc(C)nc1C`, for which the pEC50 was below 4.52.
For `CCCCCCCCCCc1c(C)cc(C)[n+]2c1CCC2`, the pEC50 is 6.05.
Still for that read-out and setting: in the case of `CCCCCCCCCCc1c(C)cc2[n+](c1C)CCC2` it was 5.77; in that of `CCCCCCCC/C=C\c1c(C)cc(C)nc1CCCOC`, 4.50; in that of `CCCCCCCC/C=C/c1c(C)cc2[n+](c1C)CCC2`, 6.52.
Still for that read-out and setting: the result for `CCCCCCCC/C=C\c1c(C)cc(CCCOC)nc1C` reads 5.18; that for `CCCCCCCC/C=C/c1c(C)cc(C)[n+]2c1CCC2`, 5.89.

Another series has as its system DU-145. The experiment in a line: Antiproliferative activity against human DU145 cells incubated for 72 hrs by WST1 dye reduction assay. Conditions: DU-145, 72 h, read-out: ED50 (the source's name). The class given is functional. Summed up: (§1)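 Cells were kept in RPMI 1640 with 10% FBS, 37 °C, 5% CO2, and plated at 1000 cells per well. After 24 h, compounds were added in PBS, with a PBS control. After 72 h the medium was replaced with serum-free medium:WST-1 9:1, and absorbance was read after 3 h. ED50 is 50% inhibition of proliferation versus control; at least three experiments in triplicate.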
As for `CCCCCCCC/C=C\c1c(C)cc(C)[n+]2c1CCC2`, the pEC50 is 6.70.
For `CCCCCCCC/C=C\c1c(C)nc(CCCOC)c(/C=C\CCCCCCCC)c1C`, the pEC50 is below 4.52.
For the compound `CCCCCCCC/C=C\c1c(C)cc(C)nc1C`, the pEC50 is below 4.52.
Consider `CCCCCCCCCCc1c(C)cc(C)[n+]2c1CCC2`, for which the pEC50 was 6.30.
For the compound `CCCCCCCCCCc1c(C)cc2[n+](c1C)CCC2`, the pEC50 is 5.80.
The same measure, in the same setting: in the case of `CCCCCCCC/C=C\c1c(C)cc(C)nc1CCCOC` it was below 4.52; in that of `CCCCCCCC/C=C/c1c(C)cc2[n+](c1C)CCC2`, 6.10.
Consider `CCCCCCCC/C=C\c1c(C)cc(CCCOC)nc1C`, for which the pEC50 was below 4.52.
Still for that read-out and setting: in the case of `CCCCCCCC/C=C/c1c(C)cc(C)[n+]2c1CCC2` it was 6.22.

The subject of the next series is PC-3. Description: Antiproliferative activity against human PC3 cells incubated for 72 hrs by WST1 dye reduction assay. The class given is functional. Conditions: PC-3, 72 h, read-out: ED50 (the source's name). An outline of the steps: as §1
Turning to `CCCCCCCC/C=C\c1c(C)cc(C)[n+]2c1CCC2`, the pEC50 is 6.70.
As for `CCCCCCCC/C=C\c1c(C)nc(CCCOC)c(/C=C\CCCCCCCC)c1C`, the pEC50 is below 4.52.
As to `CCCCCCCC/C=C\c1c(C)cc(C)nc1C`, the pEC50 is below 4.52.
The same measure, in the same setting: in the case of `CCCCCCCCCCc1c(C)cc(C)[n+]2c1CCC2` it was 6.05.
For the compound `CCCCCCCCCCc1c(C)cc2[n+](c1C)CCC2`, the pEC50 is 5.82.
The same measure, in the same setting: the result for `CCCCCCCC/C=C\c1c(C)cc(C)nc1CCCOC` reads below 4.52; that for `CCCCCCCC/C=C/c1c(C)cc2[n+](c1C)CCC2`, 6.70; that for `CCCCCCCC/C=C\c1c(C)cc(CCCOC)nc1C`, below 4.52.
As for `CCCCCCCC/C=C/c1c(C)cc(C)[n+]2c1CCC2`, the pEC50 was 6.22.

Test system in the next series: not listed separately
Description: Basal toxicity against mouse […] NIH/3T3 cells incubated for 48 hrs by neutral red dye uptake assay. The class given is cell-based, NIH3T3. Conditions: read-out: TC50. An outline of the steps: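 NIH-3T3 mouse embryonic fibroblasts were maintained in high-glucose DMEM with 10% newborn calf serum and 1% penicillin:streptomycin. Cells were plated at 2000 cells/well and grown 24 h at 37.5 °C, 5% CO2. Compounds were added at various concentrations in DMEM with 1% pen:strep for 48 h. Neutral red uptake was measured as absorbance at 540 nm after extraction in 50% ethanol/1% acetic acid. TC50 was obtained by non-linear regression.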
For the compound `CCCCCCCC/C=C\c1c(C)cc(C)[n+]2c1CCC2`, the CC50 at 48 h was 1.9 µM.
The same measure, in the same setting: in the case of `CCCCCCCCCCc1c(C)cc(C)[n+]2c1CCC2` it was 3.2 µM; in that of `CCCCCCCCCCc1c(C)cc2[n+](c1C)CCC2`, 7 µM; in that of `CCCCCCCC/C=C/c1c(C)cc2[n+](c1C)CCC2`, 4.3 µM.
For the compound `CCCCCCCC/C=C/c1c(C)cc(C)[n+]2c1CCC2`, the CC50 at 48 h is 1.9 µM.

Values taken from ChEMBL document CHEMBL2062443, “Structure activity relationship studies of natural product chemokine receptor CCR5 antagonist anibamine toward the development of novel anti prostate cancer agents” (Eur J Med Chem, 2012).
